From PubChem BioAssay
PDI inh: blocks human protein disulfide isomerase activity | PDI insulin aggregation turbidity, A650, 90 min | inhibition, % at 10 µM | 350,000 compounds, 0.052% hits | AID 588391;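 active means mean inhibition across replicates of 30% or more, whatever share of single replicates reach that level; inconclusive means mean inhibition below 30% while every single replicate reaches 30%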
ERp5 block: ERp5 (human) disulfide isomerase inhibition; ERp5 insulin aggregation, absorbance 650 nm, 90 min; inhibition, % at 9.99 µM; 350,000 compounds, 0.05% hits;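 active means mean replicate inhibition above about 25%, with every replicate also reaching it, limit read from the data, passing the limit was not always enough; inconclusive means only one of those two criteria met; inactive means neither criterion met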
Target sequence (Q15084 whole entry, looked up): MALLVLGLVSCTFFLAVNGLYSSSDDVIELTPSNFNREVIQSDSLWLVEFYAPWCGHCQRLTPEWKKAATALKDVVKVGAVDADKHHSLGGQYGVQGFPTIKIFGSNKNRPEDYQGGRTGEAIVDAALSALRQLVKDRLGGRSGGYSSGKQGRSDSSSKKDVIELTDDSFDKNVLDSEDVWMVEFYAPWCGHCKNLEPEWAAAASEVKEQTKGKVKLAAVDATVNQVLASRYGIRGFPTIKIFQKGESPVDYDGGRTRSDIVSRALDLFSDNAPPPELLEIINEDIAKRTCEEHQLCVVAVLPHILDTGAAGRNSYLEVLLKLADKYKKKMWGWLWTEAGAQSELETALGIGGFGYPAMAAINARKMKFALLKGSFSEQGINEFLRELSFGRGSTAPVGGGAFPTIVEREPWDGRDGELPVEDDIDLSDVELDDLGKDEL
SIRT5 inh: blocks human SIRT5 desuccinylation of peptide; Q9NXA8; Purified SirT5, succinyl-peptide AMC, trypsin-coupled fluorescence; inhibition, % at 15 µM; 330,000 compounds, 1.1% hits; AID 652115; in the data active means inhibition above about 15%; inconclusive means no clear call, values can overlap the other calls
AF4-AF9 inh: blocks AF4 peptide binding to human AF9; AlphaScreen, biotin-AF4 peptide binding to FLAG-AF9; inhibition, % at 10 µM; 350,000 compounds, 0.47% hits; P42568; AID 651704;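 active means every replicate reaching a set inhibition limit, whatever the replicate mean, cut at about 25% in these data; inconclusive means mean inhibition reaches that limit but some replicates miss it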;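 further: 0% = plate neutral control median and 100% = total signal loss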
FN deposition inh: fibronectin deposition inhibition. AH1F fibroblasts, Alexa488-fibronectin deposition fluorescence, overnight. inhibition, % at 12.6 µM. 350,000 compounds, 0.086% hits. AID 743247;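 active means mean inhibition across replicates of 30% or more, regardless of how many single replicates reach that level; inconclusive means mean under 30% yet at least half of replicates reach 30%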;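 further: positive control wells lacked labelled fibronectin entirely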
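Material – AH1F fibroblast monolayer, labelled fibronectin deposition · Reagent – labelled fibronectin 24 nM · Timing – 1 h adhesion, overnight exposure · Measured by – fluorescence at 485 nm excitation, 525 nm emission · Read-out – inhibition of fibronectin deposition signal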
Numbers without * were called inactive; ? = inconclusive; nt = no result shown; ! = not active in a repeat. Shown are actives, neighbours in structure and some others; about 1.3% of the full set was active somewhere.

SMILES | PDI inh | ERp5 block | SIRT5 inh | AF4-AF9 inh | FN deposition inh
O=C(CCCOc1ccccc1)n1nnc2ccccc21 | -2 | nt | nt | nt | nt
Cc1cc(CNC(=O)Cc2c(F)cccc2Cl)nn1C | -2 | 1 | 23* | -29 | nt
CC1(C)CC[C@]2(C(=O)O[C@@H]3O[C@H](CO)[C@@H](O)[C@H](O)[C@H]3O)CC[C@]3(C)C(=CCC4[C@@]5(C)CC[C@H](O[C@@H]6O[C@H](C(=O)O)[C@@H](O[C@H]7OC[C@@H](O)[C@@H](O)[C@@H]7O)[C@H](O)[C@H]6O)C(C)(C)C5CC[C@]43C)[C@@H]2C1 (stereo partly specified) | 2 | -2 | nt | 1 | -7
CCCC#Cc1ccc2c(c1)O[C@@H](CN(C)S(=O)(=O)c1cccc(F)c1)[C@@H](C)CN([C@@H](C)CO)S2(=O)=O | nt | 1 | -2 | 2 | nt
C[C@H]1CN([C@@H](C)CO)C(=O)c2ccccc2-c2ccccc2CO[C@H]1CN(C)Cc1ccc2c(c1)OCCN2C | nt | -2 | 0 | 34* | -8
Cc1cc(-c2nn(-c3ccccc3F)cc2CNCCc2cnc[nH]2)c(C)s1 | 3 | 22 | -3 | 29* | 5
O=S1(=O)N[C@@H](Cc2ccccc2)COc2cccc(N3CCCC3)c21 | nt | 3 | 23* | 5 | -9
C[C@@H]1CN([C@@H](C)CO)C(=O)c2cc(NC(=O)CCC(F)(F)F)ccc2O[C@@H](C)CCCCO[C@H]1CN(C)C(=O)c1ccncc1 | nt | nt | nt | nt | 11
COc1cccc(C(=O)N2[C@H](COCc3ccccc3)C=CS2(=O)=O)c1 | nt | -1 | -1 | -1 | 1
COc1ccc(-c2cnc3c(NC=O)cc(-c4cc(OC)c(OC)c(OC)c4)cn23)cc1OC | 1 | -1 | 3 | 7 | 11
N#Cc1ncc(-c2ccc3c(c2)OCCOCCOCCOCCOCCO3)nc1C#N | -6 | nt | nt | nt | 11
COc1ccc2c(c1)oc(=O)c1cc(OC)ccc12 | nt | 5 | -2 | -4 | nt
CC1=[N+](C)c2c(ccc3cccnc23)C1(C)C | 1 | 3 | -1 | 29* | -45
C[C@@H]1CN([C@H](C)CO)C(=O)Cc2cc(NS(=O)(=O)c3ccc(F)cc3)ccc2O[C@H]1CN(C)S(=O)(=O)c1cn(C)cn1 | nt | 20 | -8 | 2 | nt
O=C(Cn1[nH]c(=O)c2ccccc2c1=O)OCC(=O)c1ccc(F)c(F)c1 | 5 | 4 | -3 | 2 | 1
COc1cccc2c1OCC([C@@H]1C[C@H]3CN(Cc4cccc(Cl)c4)C(=O)[C@]34CCCN14)=C2 | 8 | -66 | 0 | 6 | -1
C[C@@H]1CN([C@@H](C)CO)C(=O)Cc2cc(NS(=O)(=O)c3cccs3)ccc2O[C@H]1CN(C)Cc1ccc(-c2ccccc2)cc1 | nt | -6 | 17* | 3 | 3
COc1ccccc1/C=N/NC(=O)COCC(=O)N/N=C/c1ccccc1OC | 5 | 4 | 19* | 1 | -3
CO[C@@H]1CN(C)C(=O)c2ccc(NC(=O)Nc3ccccc3)cc2OC[C@@H](C)N(C(C)=O)C[C@H]1C | nt | 1 | 22* | -1 | 1
O=C(Nc1ccc(N2CCCC2)cc1)c1ccccc1[N+](=O)[O-] | 1 | 1 | -3 | 10 | -16
C[C@@H]1CN([C@@H](C)CO)C(=O)Cc2cc(NS(=O)(=O)c3ccc(Cl)cc3)ccc2O[C@@H]1CN(C)Cc1ccc(Oc2ccccc2)cc1 | nt | 2 | 4 | 0 | 3
O=C1CN(S(=O)(=O)c2ccccc2)C[C@@H]2[C@H](c3ccc(C#Cc4ccccc4)cc3)[C@H](CO)N12 | nt | 2 | 25* | -2 | nt
N#CCc1c(C#N)c(N)nc(Nc2ccccc2)c1C#N | -1 | -6 | 17* | 1 | 5
Cc1csc(NC(=O)CSc2sc3c(O)cc(=O)[nH]c3c2C#N)n1 | -2 | 0 | 42* | -6 | 13
O=C(C[C@H]1CC[C@H]2[C@@H](COC[C@H](O)CN2S(=O)(=O)c2ccc(F)cc2)O1)NCC1CCCCC1 | nt | -4 | 2 | 28* | -11
SMILES | PDI inh | ERp5 block | SIRT5 inh | AF4-AF9 inh | FN deposition inh
CN(C)CCNC(=O)c1cccc(-c2cnc3c(NC=O)cc(/C=C/c4ccccc4)cn23)c1 | 11 | 4 | 0 | 34* | -1
O=C(N/N=C/c1cn[nH]c1-c1ccc(Cl)cc1)c1ccc([N+](=O)[O-])cc1 | -1 | 6 | -3 | 4 | -4
O=C(O)c1cccc(N2C(=O)/C(=C/c3ccc(SCc4ccc(Cl)cc4)o3)SC2=S)c1 | 2 | -2 | 21* | 0 | -9
C[C@@H]1CN([C@@H](C)CO)C(=O)c2cccc(NS(=O)(=O)c3ccccc3)c2O[C@@H]1CN(C)C(=O)Nc1ccc(F)cc1 | nt | 6 | 0 | -4 | nt
COC(=O)c1cn(CC(=O)NCc2ccco2)c2ccccc12 | 1 | nt | nt | nt | 31*
O=C(N[C@H]1CC[C@@H](CCNS(=O)(=O)c2ccc(F)cc2)O[C@H]1CO)C1CCC1 | nt | 0 | -5 | -1 | 2
CCN=c1scc(C)n1/N=C/c1ccc(O)c(O)c1O | -5 | nt | nt | nt | 6
COc1ccc(CNC(=S)Nc2ccc3nc(N4CCN(C)CC4)cc(C)c3c2)cc1 | -1 | 0 | -8 | 26* | 6
CCCNC(=O)C[C@@H]1C[C@H]2c3cc(NC(=O)CC4CC4)ccc3O[C@H]2[C@H](CO)O1 | nt | 62* | 0 | 8 | 6
CC(C)CC#Cc1ccc2c(c1)O[C@@H](CN(C)Cc1cccc(F)c1)[C@H](C)CN([C@H](C)CO)S2(=O)=O | nt | -6 | 16* | 3 | 1
CCNS(=O)(=O)c1ccc(CCC(=O)N2CCOCC2)cc1 | -2 | 0 | -2 | 0 | 6
O=C1CN(S(=O)(=O)Cc2ccccc2)C[C@@H]2[C@H](c3ccc(C#Cc4cccc(F)c4)cc3)[C@H](CO)N12 | nt | 3 | 17* | -3 | nt
Cc1ccc(S(=O)(=O)Nc2ccc3c(c2)C(=O)N([C@@H](C)CO)C[C@H](C)[C@H](CN(C)C(=O)CCC(F)(F)F)OCCCC[C@H](C)O3)cc1 | nt | 1 | 17* | 2 | -5
CC1CCN(C(=O)c2[nH]cnc2C(=O)N(C)Cc2ccccc2)CC1 | 15 | 3 | nt | 2 | 5
CC(C)=CCN1CCN(Cc2cc(CC(C)C)n[nH]2)CC1CCO (stereo unspecified) | 2 | 5 | -1 | 3 | 8
COc1ccc(-c2cc(C(=O)Nc3ccc(OC)cc3OC)no2)cc1 | -7 | -1 | -1 | -4 | -3
C[C@@H]1CN([C@@H](C)CO)C(=O)c2cccc(NC(=O)Nc3ccc4c(c3)OCO4)c2O[C@@H]1CN(C)CC1CC1 | nt | 7 | nt | 25* | nt
Cc1cccc(C)c1NC(=O)c1nc(S(=O)(=O)Cc2ccccc2)ncc1Cl | 2 | 5 | 5 | -2 | 4
c1ccc2c(CN3CCCCC3)csc2c1 | -2 | -1 | 15* | 0 | -12
CS(=O)(=O)N1[C@@H](CO)[C@@H](c2ccccc2)C12CN(C(=O)c1ccccc1F)C2 | nt | 11 | 19* | 0 | -2
C[C@@H]1CN([C@@H](C)CO)C(=O)c2cc(NS(=O)(=O)c3cccs3)ccc2O[C@@H](C)CCCCO[C@@H]1CN(C)Cc1ccc(C(=O)O)cc1 | nt | -2 | 1 | -4 | nt
C[C@H]1CN([C@@H](C)CO)C(=O)Cc2cc(NC(=O)CCCCCC(=O)Nc3ccccc3N)ccc2O[C@H]1CN(C)Cc1ccc(Cl)c(Cl)c1 | nt | 2 | 5 | 1 | nt
O=C(O)c1sccc1S(=O)(=O)c1ccccc1 | 3 | nt | nt | nt | nt
Cc1cc(C(=O)Nc2cccc3c2O[C@H](CN(C)Cc2ccc4c(c2)OCO4)[C@H](C)CN([C@H](C)CO)C3=O)n(C)n1 | nt | 2 | -2 | 0 | nt
C[C@@H]1CN([C@H](C)CO)C(=O)c2cc(C3=CCCCC3)cnc2O[C@H]1CN(C)C(=O)c1ccc(F)cc1 | nt | 8 | 4 | 2 | 7
C[C@H]1CN([C@@H](C)CO)C(=O)Cc2cc(N(C)C)ccc2O[C@@H]1CN(C)Cc1ccccc1 | nt | 1 | -2 | 1 | nt
N#C[C@H]1[C@@H](c2ccccc2-c2ccccc2F)[C@@H](CO)N1C(=O)Cc1ccccc1 | nt | -3 | 2 | 0 | 6
